This is an account of results in the EternaBench riboswitch data.

The apparent Kd is the concentration giving half-maximal binding under the conditions of the assay.

This data set has as its system MS2 coat protein. The data set can be described thus: apparent Kd, MS2 coat protein; higher = weaker binding; RNA-MaP array; FMN 200 µM where present. In outline:
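Green signal from SNAP-549-labelled MS2 coat protein was normalised to red-channel RNA signal and to the median Fmax of control clusters. The protein was titrated from 0.7 or 1.5 nM, doubling to 3 µM, without and then with constant ligand, over designs transcribed by stalled E. coli RNA polymerase on Illumina sequencing-chip clusters, in 100 mM Tris-HCl pH 7.5, 80 mM KCl, 4 mM MgCl2, BSA, DTT, yeast tRNA and Tween-20. The apparent Kd is the median of filtered per-cluster binding-curve fits.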

Where [1] appears, read: designed as: ON switch for flavin mononucleotide, no ligand.
[2] abbreviates: ligand present: flavin mononucleotide, designed as: ON switch for flavin mononucleotide.
The mark [3] stands for this setting: designed as: OFF switch for flavin mononucleotide, no ligand.
[4] abbreviates: ligand present: flavin mononucleotide, designed as: OFF switch for flavin mononucleotide.

“GUUAUUAUUAGUUCAUACUAUAAGAUAGAAGGUGAAUAAUUGACAUGAGGAUCACCCAUGUAAUUCAAGGAUAUGUAGAUACUC”: the “apparent Kd” value under setting [1] amounted to 32 nM and the “apparent Kd” value under setting [2] was 17.6 nM.
For “AAAAUACAUGAGGAUCACCCAUGUCAGGAUAUUCCUGCAGCCUUGAAUAUGGGCUGGUGAAGAAGGGACGGUGA”, the “apparent Kd” value is, setting by setting: under setting [3], 40.1 nM; under setting [4], 105 nM.
Turning to “AAAAGUAGAGGAUAUACAUGAGGAUCACCCAUGUAGAAAGGAAGUGUAUAUAUGGCGUGUAGAAGGCUGCAUGA”, the “apparent Kd” value stood at 38.3 nM under setting [3] and 39.2 nM under setting [4].
On to “UGGUACUAGGGAGGAUAUGGGAAGAUACAUGAGGAUCACCCAUGUUUAAGAAUGCCAAGAGGCAACUAGAAGGCCCUAGUACCU”, for which the “apparent Kd” value reads like this: under setting [1], 384 nM; under setting [2], 17.8 nM.
On the same counts, the results for “UGUUGUAUUACAGGAUAUCUAUGAUUUUUUUUUAGAGAAGGGUAUUCACAUGAGGAUCACCCAUGUAUAUACGAGGAAGUUGUG” are 51.4 nM and 62 nM.
As for “CGAUAUACGAUGGACGGAAACGUACAUGAGGAUCACCCAUGUAGAAGGCGAUCCGCAACGCGGAUUGAGGAUAUAUACCACACA”, the “apparent Kd” value under setting [3] is 23.8 nM and the “apparent Kd” value under setting [4] was 23.3 nM.
For “UAUAUAUAGUAAGGAUAUGUAUUAAUAUUAUAAACAGAAGGUACUGACAUGAGGAUCACCCAUGUUUUAGUGUGGGCAUGUAGA”, in that order: 87.6 nM and 128 nM.
For “AUCAGCUCGUCAGGAUAUACGUCACUGCUUCGGCAGUGUGGUAAGAUUACAUGAGGAUCACCCAUGUAGAAGGGACGAGCUGAU”, in that order: 6 nM and 8.61 nM.
Consider “UAUGAAUAGCAAGGAUAUUGAUAACAUGAGGAUCACCCAUGUAAUUGAUCGAGUUAGAUCAGUUACAAGAAGGUGCAAUUGAUU”, for which the “apparent Kd” value under setting [1] was 53 nM and the “apparent Kd” value under setting [2] was 557 nM.
On the same counts, the results for “GGCCAAGUCGAGAAGGCCGGUAGACAUGAGGAUCACCCAUGUAGUGCGUGGAGGAUAUUGAAUGGGUGGCGUAGGACCUGCGUU” are 106 nM and 18.6 nM.
On to “UUGGACGUCGUAUGAUAUGUAGGAUAUUCCUACAUGAGGAUCACCCAUGUUGACAUGGAAGAAGGACAGAAGGACGAUGUCCAU”, for which the “apparent Kd” value under setting [1] amounted to 192 nM and the “apparent Kd” value under setting [2] is 6.74 nM.
As to “GUCCCACAUGAGGAUCACCCAUGUGAGGAUAUGGAUUCGCUGGCCGUAGCCAGUGGAUCCAGAAGGCGCAUGAU”, the “apparent Kd” value is, setting by setting: under setting [3], 19.6 nM; under setting [4], 26.5 nM.
For “GUAGCAUACCGAGGAUAUUCCCGGAAACGGAAAACAUGAGGAUCACCCAUGUGGCGAAAGCCUUGGGAGAAGGCGGAAUGCUAC”, the “apparent Kd” value under setting [1] was 25.4 nM and the “apparent Kd” value under setting [2] came out at 19.4 nM.
For the sequence “GUUAAGGUAGGAUAUACGAUAAGAUAGGGUAGAUAUAUAACACAUGAGGAUCACCCAUGUAGAAGGACCAAUUG”, the “apparent Kd” value was 38.3 nM under setting [3] and 105 nM under setting [4].
Take “ACGUUUUUUGAGGAUAUGCGACGUUUUUUCGUCGUAGAAGGCGAUACAUGAGGAUCACCCAUGUUUAUGGGCAU”: the “apparent Kd” value runs as follows: under setting [3], 126 nM; under setting [4], 174 nM.
For “GUUCGUUUGAUAGGAUAUCGCUAUACAUGAGGAUCACCCAUGUUUACCACGCUGGUUUUUCGUACCGAGAAGGAUUCUGAUGAU”, the “apparent Kd” value under setting [1] was 40.2 nM and the “apparent Kd” value under setting [2] came out at 36.2 nM.
For the sequence “GCCCAGCCCAGGCCCACGGCAUCACAGGAUAUGCCGAUAACAUGAGGAUCACCCAUGUCAACUCCGCAGAAGGGUGAUAUCGUG”, the “apparent Kd” value under setting [1] was 121 nM and the “apparent Kd” value under setting [2] came out at 22.1 nM.
For the sequence “AUUAUUUAAGUCAGGAUAUCGUAUUUAUUUAAAUACGAGAAGGGACAUGAGGAUCACCCAUGUAAUAAAUUUUA”, the “apparent Kd” value is 14.2 nM under setting [3] and 20.4 nM under setting [4].
On to “AUCAGCCCGUCAGGAUAUACGUCACUGCGUCAGCAGUGUGGUAAGAUCACAUGAGGAUCACCCAUGUAGAAGGGACGAGCUGAU”, for which the “apparent Kd” value is, setting by setting: under setting [3], 14.2 nM; under setting [4], 261 nM.
On the same counts, the results for “UUGCCACAUGAGGAUCACCCAUGUGAGGAUAUGGCCUGUUUGGCGUGAGCUGGUUCUGUCAGAAGGCGCGUGGG” are 45.9 nM and 51.3 nM.
On the same counts, the results for “UCAAGUAUGUAGGAUAUGAUGUGAUUUUACAUAUCAGAAGGACGUACAUGAGGAUCACCCAUGUAACUUGCAUG” are 112 nM and 42.2 nM.
As for “AUGGAUAUCACAGGAUAUGCCCGGGAUACCCGGGCAGAAGGGUGAUCCAUCCUAUGUAAAUACAUGAGGAUCACCCAUGUGUCC”, the “apparent Kd” value came to 75 nM under setting [1] and 71.2 nM under setting [2].
As for “AAACAUGUCCGAGGAUAUCUGGAAACAUUUCCAAGAGAAGGCGGACAUGAGGAUCACCCAUGUCUCUCCUCAUCACAUCCAAGU”, the “apparent Kd” value is, setting by setting: under setting [3], 9.27 nM; under setting [4], 79.3 nM.
With “AAUAAAAUGAUGUUACAUGAGGAUCACCCAUGUAAGUGAUGGAGAAGGUCCCACGACUUGGGCGGGAAGGAUAUUCAGAGCAUA”, the “apparent Kd” value runs as follows: under setting [1], 16.8 nM; under setting [2], 10.3 nM.
For the sequence “GUCAGCUCGUGAGGAUAUACAUGUGCUGGAAACAGCACUAAUAGAAUCACAUGAGGAUCACCCAUGUAGAAGGCACGAGCUGAU”, the “apparent Kd” value by setting is: under setting [3], 16.9 nM; under setting [4], 40.8 nM.
Consider “AAUUGGCUCGCGCAGGAUAUGGAUCAUUCCACAUGAGGAUCACCCAUGUUAAGGAGCCUUUGCAUCCAGAAGGGUGCUGGUCUUU”, for which the “apparent Kd” value came out at 41.2 nM under setting [1] and 14.6 nM under setting [2].
For “UAAAUCGGAGGAUAUACAUGAGGAUCACCCAUGUAAUCGCGUUGGCAUCGGUGGGUUAGUAGAAGGCUGUAAAU”, the “apparent Kd” value is, setting by setting: under setting [3], 30.5 nM; under setting [4], 45.3 nM.
As to “AGUAAGAUGCAGAAGGUGCCAGCGAGAGCUGCACAUGAGGAUCACCCAUGUUGUCGGUGACGACGCAAGGAUAUGCAUCUUACA”, the “apparent Kd” value worked out at 24.5 nM under setting [1] and 6.87 nM under setting [2].
In the case of “GUACGUGGACAGAAGGUGACAUGAGGAUCACCCAUGUUAGUUGAGGUAUCAGCGAUCUGCGUGAUUGAGGAUAUGUCUGCGGGC”, the “apparent Kd” value worked out at 11.9 nM under setting [3] and 11.7 nM under setting [4].
Consider “UUGGACUACGUAGGAUAUGUAGGAUUUUCCUACAUGAGGAUCACCCAUGUUAGCAUGGAAGAAGGACAGAAGGACGUGGUCCAU”, for which the “apparent Kd” value by setting is: under setting [1], 782 nM; under setting [2], 79.3 nM.
“GGUCCACAUGAGGAUCACCCAUGUCAGGAUAUACACGGCACAAUAAUAAGUGCCACCCGUAGAAGGGACGCUGG”: the “apparent Kd” value runs as follows: under setting [3], 14.8 nM; under setting [4], 37.6 nM.
As for “GCCAUCGCAUGAGGAUAUGCUCCCGUUUCGGGAGCAGAAGGCAUGUCAUAAGACAUGAGGAUCACCCAUGUGGUAAAGAUGGCA”, the “apparent Kd” value by setting is: under setting [1], 237 nM; under setting [2], 10.3 nM.
On to “UUUUAACAUGAGGAUCACCCAUGUGAGGAUAUCGAAAUUUAUAUUUAUAUUUAUAAAUCGAGAAGGCACAUUUU”, for which the “apparent Kd” value reads like this: under setting [3], 110 nM; under setting [4], 99.1 nM.
“AAAUUAAGAAGAGGAUAUUGACAUGAGGAUCACCCAUGUAUUUGGGAGUGUUUACUGAAUUCUUACGAGAAGGCUUACGAAAUU”: the “apparent Kd” value runs as follows: under setting [3], 221 nM; under setting [4], 212 nM.
For “CCCAUCAGAGGAUAUACAUGAGGAUCACCCAUGUCAAUCGAACGGGAUGGGAGGUUAGGUAGAAGGUUGUGGAA”, the “apparent Kd” value by setting is: under setting [3], 15.2 nM; under setting [4], 16.9 nM.
Consider “CGCGAUGCGGUUGGCCCUGGGCGAGAGGAUAUGGGCAGCAGGACAUGAGGAUCACCCAUGUUCUCUCAGAAGGCUCGAGCAGGC”, for which the “apparent Kd” value by setting is: under setting [1], 247 nM; under setting [2], 24.5 nM.
